Laboratory results as given in ChEMBL document CHEMBL1134562, “Fluorosulfonyl- and bis-(beta-chloroethyl)amino-phenylamino functionalized pyrazolo[4,3-e]1,2,4-triazolo[1,5-c]pyrimidine derivatives: irreversible antagonists at the human A3 adenosine receptor and molecular modeling studies” (J Med Chem, 2001).

Key:
[1] = target: T1, Adenosine receptor A3 (Homo sapiens) (UniProt P0DMS8); assay: Irreversible inhibition of […]-AB-MECA binding to human adenosine A3 receptor at 1 nM
T1 sequence (whole entry): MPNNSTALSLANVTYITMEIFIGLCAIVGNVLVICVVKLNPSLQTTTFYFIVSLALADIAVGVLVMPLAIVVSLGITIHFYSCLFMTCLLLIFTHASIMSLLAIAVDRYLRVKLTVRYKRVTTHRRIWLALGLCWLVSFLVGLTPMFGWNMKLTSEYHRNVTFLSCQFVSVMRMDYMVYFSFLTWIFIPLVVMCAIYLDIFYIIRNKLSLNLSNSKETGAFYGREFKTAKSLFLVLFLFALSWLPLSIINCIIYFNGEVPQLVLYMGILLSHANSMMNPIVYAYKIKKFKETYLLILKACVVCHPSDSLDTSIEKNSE
In short: (§1)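 Membranes from CHO cells stably expressing human A3 receptor, preincubated 1 h at room temperature with compound (DMSO ≤1%), then washed 9 times by centrifugation/resuspension in 50 mM Tris, 10 mM Mg2+, 1 mM EDTA pH 7.4 with 0.02% CHAPS; adenosine deaminase 3 units/mL throughout.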

[2] = target: T1, Adenosine receptor A3 (Homo sapiens); assay: Irreversible inhibition of […]-AB-MECA binding to human adenosine A3 receptor at 10 nM; in short: as §1
[3] = target: T1, Adenosine receptor A3 (Homo sapiens); assay: Irreversible inhibition of […]-AB-MECA binding to human adenosine A3 receptor at 100 nM; in short: as §1

Row | SMILES | inhibition [1] | inhibition [2] | inhibition [3]
1 | Cn1cc2c(nc(NC(=O)Nc3ccc(N(CCCl)CCCl)cc3)n3nc(-c4ccco4)nc23)n1 | 0% | 11% | 22%
2 | CCCCn1cc2c(nc(NC(=O)Nc3ccc(N(CCCl)CCCl)cc3)n3nc(-c4ccco4)nc23)n1 | 0% | 7% | 9%
3 | CCCCn1cc2c(nc(NC(=O)Nc3ccc(S(=O)(=O)F)cc3)n3nc(-c4ccco4)nc23)n1 | 31% | 40% | 73%
4 | CCCn1cc2c(nc(NC(=O)Nc3ccc(S(=O)(=O)F)cc3)n3nc(-c4ccco4)nc23)n1 | 47% | 70% | 79%
5 | CCCn1cc2c(nc(NC(=O)Nc3ccc(N(CCCl)CCCl)cc3)n3nc(-c4ccco4)nc23)n1 | 7.8% | 11% | 16%
6 | CCn1cc2c(nc(NC(=O)Nc3ccc(S(=O)(=O)F)cc3)n3nc(-c4ccco4)nc23)n1 | 4.1% | 30% | 65%
7 | CCn1cc2c(nc(NC(=O)Nc3ccc(N(CCCl)CCCl)cc3)n3nc(-c4ccco4)nc23)n1 | 0% | 0% | 18%
